“And” between values parts separate entries of the source, which are not always exact repeats. Equal entries are not always repeated. Where two headings read alike, the source gives them in different places.
Assays:
[1] = IVIVE, rat EAD with httk.PBTK model; settings: oral; for EAD using Httk.PBTK model, using nominal dTP Conc.: Cmax = dTP; for EAD using Httk.PBTK model, using free medium Conc.: Cmax = free medium dTP
How it was run: (§1)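 Reverse dosimetry used the generic PBTK model from httk R package v1.8.1: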

[2] = IVIVE, rat EAD with one‐compartment PPK model; settings: oral; for EAD using PPK model, using nominal dTP Conc.: Css = dTP; for EAD using PPK model, using free medium Conc.: Css = free medium dTP
How it was run: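 Rat one-compartment population PK model assuming 100% absorption. Total clearance was hepatic plus renal (passive glomerular filtration), with inputs of plasma unbound fraction and hepatocyte Clint (predicted or experimental). Monte Carlo simulation of 10,000 individuals gave the upper 95th percentile steady-state plasma concentration. EAD was the dose giving total Css equal to the nominal dTP or Armitage-model free medium concentration.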

rat dams and fetuses = settings: cited from earlier work; for Developmental toxicity LEL: rat, oral repeat dosing, maternal and fetal LELs combined, ref Table 2 sources
[3] = system: human iPS cells (HYR0103, ATCC ACS‐1007); assay: devTOX quickPredict; assay type: cell-based; settings: threshold 0.85, 48 hours; for TP: cell viability; for dTP: o/c ratio
How it was run: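 Human iPS cells exposed across a concentration range. Ornithine and cystine abundance measured, and ornithine/cystine ratio calculated at each concentration. dTP is the concentration, interpolated from the ratio response curve, where the ratio drops below a predefined developmental-toxicity threshold set from pharmaceuticals of known human teratogenicity. TP is the concentration where viability falls below the same threshold. Nominal values converted to free-medium concentration by mass-balance model.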

[4] = IVIVE, human EAD with httk.PBTK model; settings: oral
How it was run: as §1

[5] = IVIVE, human EAD with GastroPlus pregnancy PBPK model; settings: for EAD, GP.pregancy model, Maternal plasma Cmax, free medium concentration / EAD, GP.pregancy model, Maternal plasma Cmax, nominal dTP: human pregnancy, 12 weeks gestation
[6] = cited from earlier work; for Range of all human OEDs reported: across all in vitro assays (OEDall); for Range of all human OEDs reported / Range of human OEDs estimated from most sensitive endpoints: ref OECD, 2020; for Range of human OEDs estimated from most sensitive endpoints: most sensitive endpoint in each in vitro model (OEDnarrow)
[7] = EAD by linear extrapolation of clinical dose‐Cmax data; settings: human, linear extrapolation of clinical dose‐Cmax data from PharmaPendium
How it was run: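 Clinical dose–plasma Cmax data for the reference teratogen were taken from PharmaPendium. Dose giving Cmax equal to the in vitro dTP concentration was found by linear extrapolation. dTP is the interpolated concentration where the ornithine/cystine ratio curve in the human iPS cell devTOX qP assay falls below the predefined threshold.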

[8] = Sprague–Dawley, corn oil gavage, GD 6–15, ref Narotsky et al., 1994
[9] = from CALUX Min EC10 cell-total, ref OECD 2020
[10] = from UKN1 HDAC inhibition EC10, ref OECD 2020
[11] = from ZET pericardial and/or yolk oedema Total embryo EC10, ref OECD 2020
[12] = from mEST HDAC inhibition, day 10 EC10, ref OECD 2020
[13] = Wistar, drinking water, GD 6–19, ref Pennanen et al. (1992)

Row | SMILES | EAD using Httk.PBTK model, using nominal dTP Conc. [1] | EAD using Httk.PBTK model, using free medium Conc. [1] | EAD using PPK model, using nominal dTP Conc. [2] | EAD using PPK model, using free medium Conc. [2] | Developmental toxicity LEL (rat dams and fetuses) | TP [3] | dTP [3] | EAD, Httk.PBTK model, free medium concentration [4] | EAD, Httk.PBTK model, nominal dTP [4] | EAD, GP.pregancy model, Maternal plasma Cmax, free medium concentration [5] | EAD, GP.pregancy model, Maternal plasma Cmax, nominal dTP [5] | Range of all human OEDs reported [6] | Human OED_max fu model [6, 9] | Human OED_max fu model [6, 10] | Human OED_max fu model [6, 11] | Human OED_max fu model [6, 12] | Range of human OEDs estimated from most sensitive endpoints [6] | also measured
1 | C=CCCC(=O)O [PA, 4‐Pentenoic acid] | 147.7 mg/kg/day | 145.2 mg/kg/day | 947.1 mg/kg/day | 931.1 mg/kg/day | 50 to 75 mg/kg/day | 719 µM | 913 µM |  |  |  |  |  |  |  |  |  |  | LEL: Fetal toxicity (rat dams and fetuses; [8]): 50 mg/kg/day
2 | CCCCCC(CCC)C(=O)O (stereo not shown) [PHA, 2‐Propylheptanoic acid] | 39.5 mg/kg/day | 9.1 mg/kg/day | 27.5 mg/kg/day | 6.3 mg/kg/day |  | 425 µM | 546 µM |  |  |  |  |  |  |  |  |  |  | 
3 | C=CCC(CCC)C(=O)O (stereo not shown) [4‐ene‐VPA, 2‐Propyl‐4‐pentenoic acid] | 77.1 mg/kg/day | 61.7 mg/kg/day | 119.6 mg/kg/day | 95.7 mg/kg/day |  | 636 µM | 611 µM |  |  |  |  |  |  |  |  |  |  | 
4 | CCCCC(C)C(=O)O (stereo not shown) [MHA, 2‐Methylhexanoic acid] | 331.4 mg/kg/day | 205.5 mg/kg/day | 924.3 mg/kg/day | 573.1 mg/kg/day |  | 1,631 μM | 976 µM | 176.0 mg/kg/day | 285.5 mg/kg/day | 36.5 mg/kg/day | 59.12 mg/kg/day | 2.3–928.4 | 2.3 mg/kg | 254.8 mg/kg | 55.1 mg/kg | 286.3 mg/kg | 2.3–286.3 | 
5 | CCCC(C)C(=O)O (stereo not shown) [MPA, 2‐Methylpentanoic acid] | 574.2 mg/kg/day | 467.4 mg/kg/day | 2,957.1 mg/kg/day | 2,407.2 mg/kg/day | 188 mg/kg/day |  | 1,248 μM | 440.6 mg/kg/day | 541.2 mg/kg/day | 135.8 mg/kg/day | 166.9 mg/kg/day | 35.2–1,353.3 | 37.3 mg/kg | 186.6 mg/kg | 84.5 mg/kg | 261.1 mg/kg | 37.3–261.1 | LEL: Maternal toxicity (rat dams and fetuses; [8]): 188 mg/kg/day
6 | CCC(CC)C(=O)O [EBA, 2‐Ethylbutyric acid] | 517.4 mg/kg/day | 431.8 mg/kg/day | 2,708.3 mg/kg/day | 2,260.4 mg/kg/day | 150 mg/kg/day |  | 1,071 μM | 404.5 mg/kg/day | 484.7 mg/kg/day | 127.8 mg/kg/day | 153.2 mg/kg/day | 34.4–826.6 | 35.8 mg/kg | 161.4 mg/kg | 53.3 mg/kg | 357.8 mg/kg | 35.8–357.8 | 
7 | CCCCC(CC)C(=O)O (stereo not shown) [EHA, 2‐Ethylhexanoic acid] | 77.3 mg/kg/day | 36.9 mg/kg/day | 95.3 mg/kg/day | 45.5 mg/kg/day | 100 to 600 mg/kg/day | 390 µM | 399 µM | 22.4 mg/kg/day | 47.0 mg/kg/day | 6.7 mg/kg/day | 14.1 mg/kg/day | 0.74–901.3 |  |  |  |  |  | LEL: Fetal toxicity (rat dams and fetuses; [13]): 100 mg/kg/day; LEL: Maternal toxicity (rat dams and fetuses; [13]): 600 mg/kg/day; Human OED_max fu model ([6]; human): 4.8 mg/kg
8 | CCCCCC(=O)O [HA, Hexanoic acid] | 652.7 mg/kg/day | 515.6 mg/kg/day | 2,921.8 mg/kg/day | 2,308.2 mg/kg/day |  | 1,022 μM | 838 µM |  |  |  |  |  |  |  |  |  |  | 
9 | CCCC(C)(C)C(=O)O [DMPA, 2,2‐Dimethylpentanoic acid] | 388.3 mg/kg/day | 209.7 mg/kg/day | 936.6 mg/kg/day | 505.8 mg/kg/day |  | 1,745 μM | 784 µM |  |  |  |  |  |  |  |  |  |  | 
10 | CCCC(CCC)C(=O)O [VPA, Valproic acid, reference compound] | 13.5 mg/kg/day | 5.8 mg/kg/day | 33.3 mg/kg/day | 14.3 mg/kg/day | 200 mg/kg/day and 200 to 400 mg/kg/day | 318 µM | 236 µM | 4.5 mg/kg/day | 10.4 mg/kg/day | 2.7 mg/kg/day | 6.4 mg/kg/day | 0.11–51.9 | 3.2 mg/kg | 3 mg/kg | 2.8 mg/kg | 2 mg/kg | 0.11–3.2 | LEL: Fetal toxicity (rat dams and fetuses; Sprague–Dawley, GD 8–17, dose range 0–800, ref Binkerd et al., 1988): 200 mg/kg/day; LEL: Fetal toxicity (rat dams and fetuses; [8]): 200 mg/kg/day; LEL: Maternal toxicity (rat dams and fetuses; [8]): 400 mg/kg/day; range of EADs derived from the in vitro dTP concentration ([5]; human, across all models, nominal and free): 2.7 to 24.4 mg/kg/day; EAD based on Clinical PK data [7]: 4.6 mg/kg/day

Source: PMC9790683 (Birth Defects Research, 2022)
